Measured values: ChEMBL document CHEMBL1135709, “2,6-Di(omega-aminoalkyl)-2,5,6,7-tetrahydropyrazolo[3,4,5-mn]pyrimido[5,6,1-de]acridine-5,7-diones: novel, potent, cytotoxic, and DNA-binding agents” (J Med Chem, 2002)
pIC50: −log10 of the molar value.

Legend:
786-0 [1] = experiment: Percent growth of NCI cell line, renal: 786-0 exposed for 48 hr at 10e-6 concentration; format: functional, Homo sapiens
Procedure, shortened: (§1)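 NCI panel cell lines exposed 48 h to 10^-8, 10^-6 and 10^-4 M drug; read-out is percent growth at each concentration.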

786-0 [2] = experiment: Percent growth of NCI cell line, renal: 786-0 exposed for 48 hr at 10e-8 concentration; format: functional, Homo sapiens; procedure, shortened: as §1
OVCAR-4 [3] = experiment: Percent growth of NCI cell line, ovarian: OVCAR-4 exposed for 48 hr at 10e-4 concentration; format: functional, Homo sapiens; procedure, shortened: as §1
MCF7 [4] = experiment: Percent growth of NCI cell line, breast: MCF-7 exposed for 48 hr at 10e-4 concentration; format: functional, Homo sapiens; procedure, shortened: as §1
HCT-15 [5] = experiment: Percent growth of NCI cell line, colon: HCT-15 exposed for 48 hr at 10e-4 concentration; format: functional, Homo sapiens; procedure, shortened: as §1
LoVo [6] = experiment: Cytotoxicity activity on LoVo human adenocarcinoma cell line after 1 hr of drug exposure; format: functional, cell-based
Procedure, shortened: (§2)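 LoVo (sensitive) and LoVo/Dx (resistant) human colon adenocarcinoma cells seeded at 2.5 × 10^5 cells/mL medium; drug solutions added to culture. IC50 = drug concentration inhibiting cell growth by 50%, assays in triplicate.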

LoVo [7] = experiment: Cytotoxicity activity on LoVo/Dx human adenocarcinoma cell line after 1 hr of drug exposure; format: functional, cell-based; procedure, shortened: as §2
LoVo [8] = experiment: Cytotoxicity activity on LoVo/Dx human adenocarcinoma cell line after 144 hr of drug exposure; format: functional, cell-based
Procedure, shortened: (§3)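 LoVo (sensitive) and LoVo/Dx (resistant) human colon adenocarcinoma cells seeded at 2.5 × 10^5 cells/mL medium; drug solutions added to culture.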

OVCAR-4 [9] = experiment: Percent growth of NCI cell line, ovarian: OVCAR-4 exposed for 48 hr at 10e-6 concentration; format: functional, Homo sapiens; procedure, shortened: as §1
HCT-15 [10] = experiment: Percent growth of NCI cell line, colon: HCT-15 exposed for 48 hr at 10e-6 concentration; format: functional, Homo sapiens; procedure, shortened: as §1
786-0 [11] = experiment: Percent growth of NCI cell line, renal: 786-0 exposed for 48 hr at 10e-4 concentration; format: functional, Homo sapiens; procedure, shortened: as §1
[12] = Percent growth of NCI cell line, leucemia K562 exposed for 48 hr at 10e-8 concentration; format: functional, Homo sapiens; procedure, shortened: as §1
NCI-H460 [13] = experiment: Percent growth of NCI cell line, lung-nsc: NCI-H460 exposed for 48 hr at 10e-8 concentration; format: functional, Homo sapiens; procedure, shortened: as §1
HCT-15 [14] = experiment: Percent growth of NCI cell line, colon: HCT-15 exposed for 48 hr at 10e-8 concentration; format: functional, Homo sapiens; procedure, shortened: as §1
NCI-H460 [15] = experiment: Percent growth of NCI cell line, lung-nsc: NCI-H460 exposed for 48 hr at 10e-6 concentration; format: functional, Homo sapiens; procedure, shortened: as §1
MCF7 [16] = experiment: Percent growth of NCI cell line, breast: MCF-7 exposed for 48 hr at 10e-6 concentration; format: functional, Homo sapiens; procedure, shortened: as §1
DU-145 [17] = experiment: Percent growth of NCI cell line, prostate: DU-145 exposed for 48 hr at 10e-4 concentration; format: functional, Homo sapiens; procedure, shortened: as §1
DU-145 [18] = experiment: Percent growth of NCI cell line, prostate: DU-145 exposed for 48 hr at 10e-6 concentration; format: functional, Homo sapiens; procedure, shortened: as §1
OVCAR-4 [19] = experiment: Percent growth of NCI cell line, ovarian: OVCAR-4 exposed for 48 hr at 10e-8 concentration; format: functional, Homo sapiens; procedure, shortened: as §1
SNB-19 [20] = experiment: Percent growth of NCI cell line, CNS: SNB-19 exposed for 48 hr at 10e-8 concentration; format: functional, Homo sapiens; procedure, shortened: as §1
[21] = Percent growth of NCI cell line, leucemia K562 exposed for 48 hr at 10e-4 concentration; format: functional, Homo sapiens; procedure, shortened: as §1
Calf thymus DNA = experiment: CT-DNA binding required to produce a 50% drop in fluorescence of DNA-bound ethidium.; format: nucleic-acid assay; conditions: Bos taurus
Procedure, shortened: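 Ethidium displacement from calf thymus DNA in 10 mM Na2HPO4, 10 mM NaH2PO4, 1 mM EDTA, pH 7.0, containing 1.26 μM ethidium bromide and 1 μM CT-DNA. Drug added serially from ~5 mM DMSO stock; 20 °C; fluorescence excitation 546 nm, emission 595 nm. C50 = drug concentration lowering DNA-bound ethidium fluorescence by 50%, mean of three determinations.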

NCI-H460 [22] = experiment: Percent growth of NCI cell line, lung-nsc: NCI-H460 exposed for 48 hr at 10e-4 concentration; format: functional, Homo sapiens; procedure, shortened: as §1
SNB-19 [23] = experiment: Percent growth of NCI cell line, CNS: SNB-19 exposed for 48 hr at 10e-4 concentration; format: functional, Homo sapiens; procedure, shortened: as §1
HT-29 = experiment: In vitro cytotoxic potency against HT-29 (human colon adenocarcinoma) cell line.; format: functional, cell-based
SNB-19 [24] = experiment: Percent growth of NCI cell line, CNS: SNB-19 exposed for 48 hr at 10e-6 concentration; format: functional, Homo sapiens; procedure, shortened: as §1
LOX IMVI [25] = experiment: Percent growth of NCI cell line, melanoma: LOX IMVI exposed for 48 hr at 10e-4 concentration; format: functional, Homo sapiens; procedure, shortened: as §1
LoVo [26] = experiment: Cytotoxicity activity on LoVo human adenocarcinoma cell line after 144 hr of drug exposure; format: functional, cell-based; procedure, shortened: as §3
MCF7 [27] = experiment: Percent growth of NCI cell line, breast: MCF-7 exposed for 48 hr at 10e-8 concentration; format: functional, Homo sapiens; procedure, shortened: as §1
[28] = Percent growth of NCI cell line, leucemia K562 exposed for 48 hr at 10e-6 concentration; format: functional, Homo sapiens; procedure, shortened: as §1
LOX IMVI [29] = experiment: Percent growth of NCI cell line, melanoma: LOX IMVI exposed for 48 hr at 10e-8 concentration; format: functional, Homo sapiens; procedure, shortened: as §1
DU-145 [30] = experiment: Percent growth of NCI cell line, prostate: DU-145 exposed for 48 hr at 10e-8 concentration; format: functional, Homo sapiens; procedure, shortened: as §1
LOX IMVI [31] = experiment: Percent growth of NCI cell line, melanoma: LOX IMVI exposed for 48 hr at 10e-6 concentration; format: functional, Homo sapiens; procedure, shortened: as §1

SMILES	Growth (786-0 [1])	Growth (786-0 [2])	Growth (OVCAR-4 [3])	Growth (MCF7 [4])	Growth (HCT-15 [5])	pIC50 (LoVo [6])	pIC50 (LoVo [7])	pIC50 (LoVo [8])	Growth (OVCAR-4 [9])	Growth (HCT-15 [10])	Growth (786-0 [11])	Growth [12]	Growth (NCI-H460 [13])	Growth (HCT-15 [14])	Growth (NCI-H460 [15])	Growth (MCF7 [16])	Growth (DU-145 [17])	Growth (DU-145 [18])	Growth (OVCAR-4 [19])	Growth (SNB-19 [20])	further results
COc1ccc2c(c1)c1nn(CCN(C)C)c3ccc4c(=O)n(CCN(C)C)c(=O)n2c4c13	-26%	28%	-82%	-89%	-80%	6.54	6.85	8.74	-73%	-31%	-96%	47%	9%	36%	-60%	-27%	-77%	-11%	40%	62%	Growth [21]: -81%; C50 (Calf thymus DNA): 0.052 µM; Growth (NCI-H460 [22]): -95%; Growth (SNB-19 [23]): -62%; pIC50 (HT-29): 7.96; Growth (SNB-19 [24]): -15%; Growth (LOX IMVI [25]): -80%; pIC50 (LoVo [26]): 7.89; Growth (MCF7 [27]): 49%; Growth [28]: -14%; Growth (LOX IMVI [29]): 62%; Growth (DU-145 [30]): 54%; Growth (LOX IMVI [31]): -19%
COc1ccc2c(c1)c1nn(CCN3CCCCC3)c3ccc4c(=O)n(CCN(C)C)c(=O)n2c4c13	-41%	20%	-89%	-12%	-61%				-84%	-34%	-67%	39%	22%	24%	-36%	4%	-91%	-51%	15%	55%	Growth [21]: -12%; C50 (Calf thymus DNA): 0.0099 µM; Growth (NCI-H460 [22]): -57%; Growth (SNB-19 [23]): -54%; pIC50 (HT-29): 10.40; Growth (SNB-19 [24]): 8%; Growth (MCF7 [27]): 42%; Growth [28]: 12%; Growth (DU-145 [30]): 39%
CN(C)CCn1c(=O)c2ccc3c4c(nn3CCN(C)C)c3ccccc3n(c1=O)c24	-42%	27%	-56%	-95%	-85%	6.54	7.10	8.41	-36%	-29%	-90%	61%	30%	48%	-44%	-41%	-37%	-16%	51%	66%	Growth [21]: -67%; C50 (Calf thymus DNA): 0.0018 µM; Growth (NCI-H460 [22]): -79%; Growth (SNB-19 [23]): -41%; pIC50 (HT-29): 7.43; Growth (SNB-19 [24]): -3%; Growth (LOX IMVI [25]): -93%; pIC50 (LoVo [26]): 7.92; Growth (MCF7 [27]): 63%; Growth [28]: -27%; Growth (LOX IMVI [29]): 65%; Growth (DU-145 [30]): 60%; Growth (LOX IMVI [31]): -32%
COc1cccc2c1C(=O)c1c(O)c3c(c(O)c1C2=O)C[C@@](O)(C(=O)CO)C[C@@H]3O[C@H]1C[C@H](N)[C@H](O)[C@H](C)O1 [DOXORUBICIN]						6.07	5.01	5.62													pIC50 (LoVo [26]): 7.62
CN(C)CCn1c(=O)c2ccc3c4c(nn3CCN(C)C)c3cc([N+](=O)[O-])ccc3n(c1=O)c24	-25%	36%	-96%	-93%	-89%	6.28	6.72	7.89	-55%	-4%	-99%	82%	47%	68%	-19%	-12%	-94%	-16%	57%	75%	Growth [21]: -38%; C50 (Calf thymus DNA): 0.07 µM; Growth (NCI-H460 [22]): -94%; Growth (SNB-19 [23]): -93%; pIC50 (HT-29): 9.01; Growth (SNB-19 [24]): 2%; Growth (LOX IMVI [25]): -89%; pIC50 (LoVo [26]): 7.80; Growth (MCF7 [27]): 81%; Growth [28]: 6%; Growth (LOX IMVI [29]): 79%; Growth (DU-145 [30]): 82%; Growth (LOX IMVI [31]): 5%
CN(C)CCn1c(=O)c2ccc3c4c(nn3CCN(C)C)c3cc(O)ccc3n(c1=O)c24	-11%	43%	-60%	-64%	-68%	6.66	7.10	6.77	-19%	21%	-82%	84%	71%	85%	-23%	-17%	-50%	0%	70%	65%	Growth [21]: -66%; C50 (Calf thymus DNA): 0.056 µM; Growth (NCI-H460 [22]): -74%; Growth (SNB-19 [23]): -72%; pIC50 (HT-29): 7.41; Growth (SNB-19 [24]): -1%; Growth (LOX IMVI [25]): -79%; pIC50 (LoVo [26]): 7.96; Growth (MCF7 [27]): 60%; Growth [28]: 7%; Growth (LOX IMVI [29]): 63%; Growth (DU-145 [30]): 71%; Growth (LOX IMVI [31]): -48%
